{
  "source": "ChEMBL document CHEMBL3994591",
  "about": "“Novel ferulic amide derivatives with tertiary amine side chain as acetylcholinesterase and butyrylcholinesterase inhibitors: The influence of carbon spacer length, alkylamine and aromatic group” (Eur J Med Chem, 2017)",
  "key": {"[1]": {"assay": "Inhibition of carboxylesterase (unknown origin) using 4-nitrophenyl acetate as substrate by UV-Vis spectrophotometer", "parameters": "species or system Homo sapiens", "summary_of_the_method": "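Read-out was 4-nitrophenol released by CaE hydrolysis of 1.0 mmol/L 4-nitrophenyl acetate, measured at 405 nm. Reactions ran in 100 mmol/L potassium phosphate buffer, pH 8.0, at 25 °C. CaE activity was taken as proportional to 4-nitrophenol concentration.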"}, "[2]": {"molecular_target": "T1, Acetylcholinesterase (Homo sapiens, UniProt P22303)", "T1 sequence (P22303 whole entry)": "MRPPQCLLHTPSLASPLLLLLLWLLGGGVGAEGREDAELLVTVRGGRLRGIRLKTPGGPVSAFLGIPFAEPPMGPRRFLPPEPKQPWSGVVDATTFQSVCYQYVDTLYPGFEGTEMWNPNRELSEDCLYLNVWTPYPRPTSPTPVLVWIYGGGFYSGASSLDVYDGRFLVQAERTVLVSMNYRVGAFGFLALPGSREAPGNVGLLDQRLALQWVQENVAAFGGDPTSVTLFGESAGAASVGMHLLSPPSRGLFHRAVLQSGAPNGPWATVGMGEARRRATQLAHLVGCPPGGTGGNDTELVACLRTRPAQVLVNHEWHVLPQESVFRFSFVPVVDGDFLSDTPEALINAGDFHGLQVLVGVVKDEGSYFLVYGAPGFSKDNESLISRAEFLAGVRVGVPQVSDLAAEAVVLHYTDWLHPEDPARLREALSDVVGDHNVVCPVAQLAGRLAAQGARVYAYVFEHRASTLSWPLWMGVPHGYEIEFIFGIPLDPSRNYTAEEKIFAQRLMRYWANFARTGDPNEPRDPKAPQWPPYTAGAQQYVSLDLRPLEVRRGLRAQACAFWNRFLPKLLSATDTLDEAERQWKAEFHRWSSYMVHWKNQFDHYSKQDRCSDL", "assay": "Inhibition of acetylcholinesterase (unknown origin) using acetylthiocholine iodide as substrate after 25 mins by Ellmann method", "summary_of_the_method": "(§1)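 Modified Ellman assay, triplicate. Compounds dissolved in Tween 80, diluted with water to five concentrations. Mix: enzyme […], substrate (acetylthiocholine iodide or butyrylthiocholine iodide) and test compound in phosphoric acid buffer, pH 8.0, 0.1 mol/L. Incubated 25 min at 30 °C, then terminated. IC50 reported as mean ± SD of three experiments.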"}, "[3]": {"molecular_target": "Cholinesterase (Homo sapiens, UniProt P06276)", "sequence (P06276 whole entry)": "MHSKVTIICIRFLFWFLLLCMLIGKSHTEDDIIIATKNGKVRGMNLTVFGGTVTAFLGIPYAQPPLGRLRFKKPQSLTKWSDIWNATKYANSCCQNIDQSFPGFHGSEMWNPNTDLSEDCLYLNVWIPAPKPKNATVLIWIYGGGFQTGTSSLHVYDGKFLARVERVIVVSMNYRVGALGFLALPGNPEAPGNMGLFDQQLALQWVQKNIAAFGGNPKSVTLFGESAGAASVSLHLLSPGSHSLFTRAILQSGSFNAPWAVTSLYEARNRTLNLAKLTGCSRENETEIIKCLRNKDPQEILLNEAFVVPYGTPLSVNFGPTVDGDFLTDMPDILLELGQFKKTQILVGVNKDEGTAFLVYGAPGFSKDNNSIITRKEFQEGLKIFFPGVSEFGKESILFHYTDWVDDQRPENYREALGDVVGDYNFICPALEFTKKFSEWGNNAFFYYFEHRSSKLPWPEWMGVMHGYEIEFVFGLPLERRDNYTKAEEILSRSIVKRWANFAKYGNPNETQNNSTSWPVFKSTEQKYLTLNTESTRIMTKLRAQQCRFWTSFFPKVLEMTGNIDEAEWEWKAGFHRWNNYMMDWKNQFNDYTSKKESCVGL", "assay": "Inhibition of butyrylcholinesterase (unknown origin) using butyrylthiocholine iodide as substrate after 25 mins by Ellmann method", "summary_of_the_method": "as §1"}, "[4]": {"species": "Homo sapiens", "assay": "Selectivity index, ratio of IC50 for butyrylcholinesterase (unknown origin) to IC50 for acetylcholinesterase (unknown origin)"}, "[5]": {"assay": "Octanol-water partition coefficient, log P of the compound at pH 7.4 by shake flask method", "assay_type": "physicochemical", "summary_of_the_method": "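Shake flask partition between octanol and PBS (pH 7.4). Mixture shaken at 37 °C overnight, then centrifuged at 2000 rpm for 20 min. Phases analysed by C18 HPLC with methanol-0.1% TEA (85:15, v/v) at 1.0 mL/min and 32 °C, detection at 322 nm. Run in triplicate, log P calculated.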"}, "[6]": {"molecular_target": "T1, Acetylcholinesterase", "assay": "Potency index, ratio of rivastigmine IC50 to compound IC50 for acetylcholinesterase (unknown origin)"}, "[7]": {"molecular_target": "T1, Acetylcholinesterase", "assay": "Competitive inhibition of acetylcholinesterase (unknown origin) using acetylthiocholine iodide as substrate by Michaelis-Menten plot analysis"}, "[8]": {"molecular_target": "T1, Acetylcholinesterase", "assay": "Noncompetitive inhibition of acetylcholinesterase (unknown origin) using acetylthiocholine iodide as substrate by Michaelis-Menten plot analysis"}},
  "data": [
    {"molecule": "COc1cc(/C=C/C(=O)Nc2ccccc2)ccc1OCCCCCCN1CCCCC1", "values": [
      {"measurement": "IC50", "setting": "[1]", "value": "> 500000", "unit": "nM"},
      {"measurement": "IC50", "setting": "[2]", "value": 710, "unit": "nM"},
      {"measurement": "IC50", "setting": "[3]", "value": 13000, "unit": "nM"},
      {"measurement": "Ratio IC50", "setting": "[4]", "value": 18.3},
      {"measurement": "logD", "setting": "[5]", "value": 1.77},
      {"measurement": "Ratio IC50", "setting": "[6]", "value": 15},
      {"measurement": "Ki", "setting": "[7]", "value": 480, "unit": "nM"},
      {"measurement": "Ki", "setting": "[8]", "value": 920, "unit": "nM"}
    ]}
  ]
}
